From PubChem
STAT3 act: activators of IL-6 induced STAT3 signaling; actives 0.91% (n = 190,000); activation (% of control), % at 5.6 µM; U3A cells, IL-6 STAT3-luciferase reporter, luminescence; 100% = signal with IL-6 EC80 alone; AID 871;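 active = activation above the screen-wide mean of compound activation plus 3 SD, cut at about 130% in these data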;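 note: 0% = background luminescence of wells with medium and substrate only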
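Material: human STAT1-deficient U3A cells with stable STAT3-luciferase reporter / Probe or stimulus: IL-6 stimulus at 33 ng/mL final / Schedule: 1 h compound pre-exposure, 6 h IL-6 stimulation, 37 °C / Technique: luminescence / Read-out basis: percent of IL-6-only median luminescence / Control set: IL-6-only high control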
STAT1 act: STAT1 signaling activation; activation (% of control), % at 5.5 µM; actives 2.6% (n = 200,000); NIH 3T3 STAT1-luciferase reporter, IFN-gamma, luminescence; 100% = IFN-gamma alone, no compound;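 active = activation above the screen-wide mean activation plus 3 SD, cut at about 130% in these data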;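 note: raw ratio to IFN-gamma control signal so 100% means no change and 0% no light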
STAT3 blocker: STAT3 signaling inhibition. U3A cells, IL-6 STAT3-luciferase reporter, luminescence; host cell line lacks STAT1. inhibition, % at 5.5 µM. actives 0.89% (n = 190,000). AID 862;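 active = inhibition above the mean inhibition across all screened compounds plus 3 SD, cut at about 44% in these data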;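 note: 0% = DMSO only wells and 100% = 100 µM nifuroxazide control wells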
APP 5'UTR act: APP 5'UTR luciferase reporter activation | actives 1% (n = 190,000) | SH-SY5Y APP 5'UTR luciferase reporter, luminescence; zero percent = DMSO vehicle wells | activation, % at 2 µM;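 active = activation above a set limit, based on mean plus 3 SD of controls, cut at about 140% in these data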
NF-kB expr up: compounds increasing NF-kB expression in human neuronal cells; fold change at 12.5 µM; AID 1239; NF-kB reporter expression; hits give high values; actives 1.6% (n = 190,000); in the data active = fold change above about 3.3
STAT1 inh: inhibitors of IFN-gamma induced STAT1 signaling; NIH 3T3 STAT1-luciferase reporter, luminescence; inhibition, % at 5.5 µM; actives 0.35% (n = 200,000); AID 920;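 active = inhibition above a set limit, the mean inhibition across all tested compounds plus 3 SD, cut at about 34% in these data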;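 note: 0% = IFN-gamma with DMSO and 100% = IFN-gamma with 300 µM nifuroxazide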
STAT1 activ conf: STAT1 activation, confirmation assay; actives 97% (n = 1,200); AID 1262; shares compounds with STAT1 act; activation (% of control), % at 5.7 µM; NIH 3T3 STAT1-luciferase reporter, IFN-gamma potentiation, luminescence; 100% = IFN-gamma EC80 alone, no compound;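 active = activation above a set limit carried over from the earlier primary STAT1 screen, cut at about 140% in these data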;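 note: simple ratio to median IFN-gamma plus DMSO wells so 0% means no light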
NFkB act: activates NF-kappaB, counter-screen to STAT1 activators; shares compounds with STAT1 act; activation (% of control), % at 5.7 µM; HEK293T NF-kB luciferase reporter, TNF-alpha stimulated, luminescence; 100% = TNF-alpha with vehicle only; actives 43% (n = 1,200); AID 1306;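 active = activation above the mean of solvent-only control wells plus 3 SD, set per campaign, cut at about 130% in these data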;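 note: TNF-alpha given at a submaximal dose yielding about 80% of full reporter signal; values are well signal over median control so 100% means no change and 0% no light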
STAT3 act 2: activates human STAT3, counter-screen to STAT1 activators | actives 46% (n = 1,200) | activation (% of control), % at 5.7 µM | AID 1316 | U3A cells STAT3-luciferase reporter, IL-6, luminescence; cells lack STAT1; 100 = IL-6 alone, no compound effect | shares compounds with STAT1 act;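 active = activation above the solvent-only control well mean plus 3 SD, set per plate batch, cut at about 110% in these data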;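 note: 0% = no luminescence and 100% = median IL-6 plus DMSO wells; higher means more STAT3 reporter activation so hits are non-selective activators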
Active calls of the source: *. This is a sample that favours compounds with a hit; in the whole collection about 4.9% have one here.

Results for Cc1sc2ncnc(N3CCCCC3)c2c1C ?
STAT3 act: 94; STAT1 act: 89; STAT3 blocker: 13; NF-kB expr up: 0.73; STAT1 inh: 12

How did Clc1ccc(OCc2nc(-c3ccncc3)no2)c(Br)c1 do in these assays?
STAT3 act: 104; STAT1 act: 152*; STAT3 blocker: -6; APP 5'UTR act: 250*; NF-kB expr up: 4*; STAT1 inh: -60; STAT1 activ conf: 233*; NFkB act: 141*; STAT3 act 2: 123*

Results for Cc1cccc(NC(=O)Nc2ccc(C#N)cc2)n1 ?
STAT3 act: 78; STAT1 act: 208*; STAT3 blocker: 26; APP 5'UTR act: 16; NF-kB expr up: 1.2; STAT1 inh: -122; STAT1 activ conf: 141*; NFkB act: 136*; STAT3 act 2: 125*

How did COCCCN(C(C)=O)c1nc(-c2ccc(OC)cc2)cs1 do in these assays?
STAT3 act: 109; STAT1 act: 156*; STAT3 blocker: -4; APP 5'UTR act: 8; NF-kB expr up: 2.1; STAT1 inh: -61; STAT1 activ conf: 145*; NFkB act: 100; STAT3 act 2: 112*

What do the screens show for `Cc1ccc(-c2nnc(N3CC(C)OC(C)C3)c3ccccc23)cc1` (stereo unspecified)?
STAT3 act: 105; STAT1 act: 91; STAT3 blocker: -1; APP 5'UTR act: -9; NF-kB expr up: 1.2; STAT1 inh: 11

How did COC(=O)C(C)N1C(=O)S/C(=C/c2cc(C)n(-c3ccccn3)c2C)C1=O (stereo unspecified) do in these assays?
STAT3 act: 107; STAT1 act: 152*; STAT3 blocker: -8; APP 5'UTR act: 59; NF-kB expr up: 3.6*; STAT1 inh: -45; STAT1 activ conf: 173*; NFkB act: 133*; STAT3 act 2: 116*

How did COc1ccc2oc(=Nc3ccccc3)c(-c3nc4ccccc4[nH]3)cc2c1 do in these assays?
STAT3 act: 130; STAT1 act: 161*; STAT3 blocker: -27; APP 5'UTR act: 138*; NF-kB expr up: 4.2*; STAT1 inh: -68; STAT1 activ conf: 164*; NFkB act: 124; STAT3 act 2: 138*

Results for CCCN1CCC(NC(=S)Nc2ccc(S(N)(=O)=O)cc2)CC1 ?
STAT3 act: 104; STAT1 act: 100; STAT3 blocker: 7; APP 5'UTR act: 1; NF-kB expr up: 0.91; STAT1 inh: -1

What do the screens show for `O=[N+]([O-])c1ccc(Nc2ccccc2F)nc1`?
STAT3 act: 84; STAT1 act: 99; STAT3 blocker: 22; APP 5'UTR act: 9; NF-kB expr up: 1.4; STAT1 inh: 0

How did Cn1cc(CN2CCCC(C(=O)c3nccn3C)C2)c(-c2cccc(Cl)c2)n1 (stereo unspecified) do in these assays?
STAT3 act: 102; STAT1 act: 96; STAT3 blocker: 10; APP 5'UTR act: 4; NF-kB expr up: 0.99; STAT1 inh: 4

How did CCSc1ncc(/C=N/Nc2ccc([N+](=O)[O-])cc2)n1C do in these assays?
STAT3 act: 100; STAT1 act: 162*; STAT3 blocker: 6; APP 5'UTR act: 90; NF-kB expr up: 1.8; STAT1 inh: -68; STAT1 activ conf: 196*; NFkB act: 149*; STAT3 act 2: 102

How did Cc1cc(C(=O)NCCC2=CCCCC2)c(C)o1 do in these assays?
STAT3 act: 93; STAT1 act: 155*; STAT3 blocker: 12; APP 5'UTR act: 136*; NF-kB expr up: 2.3; STAT1 inh: -47; STAT1 activ conf: 181*; NFkB act: 120; STAT3 act 2: 110

How did Cc1ccc(C)c(Nc2ncnc(N)c2[N+](=O)[O-])c1 do in these assays?
STAT3 act: 93; STAT1 act: 96; STAT3 blocker: 11; APP 5'UTR act: 2; NF-kB expr up: 1.1; STAT1 inh: 5

What do the screens show for `c1ccc(-c2csc(N3CCSCC3)n2)cc1`?
STAT3 act: 97; STAT1 act: 160*; STAT3 blocker: 4; APP 5'UTR act: 35; NF-kB expr up: 2.5; STAT1 inh: -63; STAT1 activ conf: 129*; NFkB act: 126; STAT3 act 2: 96

How did COc1cc(/C=N/Nc2ccc(F)cc2F)cc(OC)c1OC do in these assays?
STAT3 act: 104; STAT1 act: 100; STAT3 blocker: 1; APP 5'UTR act: 11; NF-kB expr up: 1.1; STAT1 inh: 0

Results for O=C1NC(=S)N(c2cccc(Cl)c2)C12CCCCC2 ?
STAT3 act: 98; STAT1 act: 94; STAT3 blocker: 4; APP 5'UTR act: -6; NF-kB expr up: 1.1; STAT1 inh: 7

What do the screens show for `COc1ccc2oc(C(=O)c3ccccc3)c(N)c2c1`?
STAT3 act: 94; STAT1 act: 174*; STAT3 blocker: 11; APP 5'UTR act: 144*; NF-kB expr up: 6.1*; STAT1 inh: -81; STAT1 activ conf: 175*; NFkB act: 141*; STAT3 act 2: 107

How did CC(=O)Nc1cccc(-c2csc(Nc3cc(C)ccn3)n2)c1 do in these assays?
STAT3 act: 110; STAT1 act: 152*; STAT3 blocker: -4; APP 5'UTR act: 138*; NF-kB expr up: 2.4; STAT1 inh: -58; STAT1 activ conf: 174*; NFkB act: 130; STAT3 act 2: 115*

What do the screens show for `Cc1ccc(/C([O-])=C(/C(=S)NCc2ccc3c(c2)OCO3)[n+]2ccc(N(C)C)cc2)c(C)c1`?
STAT3 act: 97; STAT1 act: 108; STAT3 blocker: 3; APP 5'UTR act: -1; NF-kB expr up: 1.1; STAT1 inh: -8

How did NC(=O)c1c(NC(=O)c2cc3ccccc3o2)sc2c1CCC2 do in these assays?
STAT3 act: 71; STAT1 act: 181*; STAT3 blocker: 35; APP 5'UTR act: 98; NF-kB expr up: 1.2; STAT1 inh: -88; STAT1 activ conf: 196*; NFkB act: 108; STAT3 act 2: 118*
